Laboratory results reported in ChEMBL document CHEMBL4196207, “Medermycin-Type Naphthoquinones from the Marine-Derived Streptomyces sp. XMA39” (J Nat Prod, 2018).
Values after ≈ are worked out from the molar mass of the structure shown. Positions of bridges follow the written chain, without caps; N, C: chain ends. Non-standard residues stand in square brackets, D forms with d. Residues, ends and D or L forms follow the SMILES beside them. *: point of attachment. Octanoyl(6-Me) = CCC(C)CCCCC(=O)*; Dab = NCC[C@H](N)C(=O)O

What was measured:
PC-3 = experiment: Cytotoxicity against human PC3 cells after 72 hrs by SRB assay; format: functional, cell-based; conditions: PC-3, 72 h
Summary of the method: (§1)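 SRB assay. Cells were seeded 24 h, then given a range of compound concentrations for 72 h at 37 °C. Fixed with cold 10% TCA for 2 h at 4 °C, washed, stained with 0.4% SRB, rinsed with 1% acetic acid, and dye dissolved in 10 mM Tris. OD read at 515 nm. IC50 by the Reed–Muench method.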

HCT-116 = experiment: Cytotoxicity against human HCT116 cells after 72 hrs by SRB assay; format: functional, cell-based; conditions: HCT-116, 72 h; summary of the method: as §1
[1] = biological target: Rho-associated protein kinase 2 (Homo sapiens, UniProt O75116); experiment: Inhibition of ROCK2 (unknown origin) using SKT S2 as substrate measured after 30 mins by HTRF assay
Summary of the method: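 HTRF KinEASE format. Compound dilutions were added to a substrate/enzyme/ATP mixture and incubated 0.5 h at 37 °C. SA-XL665 and STK antibody–cryptate were then added, followed by 1 h at room temperature before HTRF read-out. Triplicate.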

Escherichia coli = experiment: Antimicrobial activity against Escherichia coli ATCC 25922 after 12 hrs by microdilution method; format: functional; conditions: ATCC 25922, 12 h
Summary of the method: (§2)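 Broth microdilution in 96-well plates. A 10 mg/mL DMSO stock was serially diluted in microbial cell suspension, 200 μL final. Plates were incubated at 37 °C for 12 h. MIC was read as the lowest concentration completely clear against a black background. Triplicate. E. coli strain ATCC 25922; C. albicans strain not specified.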

Staphylococcus aureus = experiment: Antimicrobial activity against methicillin-resistant Staphylococcus aureus ATCC 43300 after 12 hrs by microdilution method; format: functional; conditions: ATCC 43300, 12 h
Summary of the method: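 Broth microdilution. Compound stock of 10 mg/mL in DMSO was serially diluted with microbial cell suspension to a series of concentrations in 96-well plates. Plates were incubated at 37 °C for 12 h. MIC is the lowest concentration that stays completely clear against a black background. Vancomycin served as positive control. Tests were run in triplicate.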

Candida albicans = experiment: Antimicrobial activity against Candida albicans after 12 hrs by microdilution method; format: functional; summary of the method: as §2

Chain of Rho-associated protein kinase 2 (O75116 whole entry): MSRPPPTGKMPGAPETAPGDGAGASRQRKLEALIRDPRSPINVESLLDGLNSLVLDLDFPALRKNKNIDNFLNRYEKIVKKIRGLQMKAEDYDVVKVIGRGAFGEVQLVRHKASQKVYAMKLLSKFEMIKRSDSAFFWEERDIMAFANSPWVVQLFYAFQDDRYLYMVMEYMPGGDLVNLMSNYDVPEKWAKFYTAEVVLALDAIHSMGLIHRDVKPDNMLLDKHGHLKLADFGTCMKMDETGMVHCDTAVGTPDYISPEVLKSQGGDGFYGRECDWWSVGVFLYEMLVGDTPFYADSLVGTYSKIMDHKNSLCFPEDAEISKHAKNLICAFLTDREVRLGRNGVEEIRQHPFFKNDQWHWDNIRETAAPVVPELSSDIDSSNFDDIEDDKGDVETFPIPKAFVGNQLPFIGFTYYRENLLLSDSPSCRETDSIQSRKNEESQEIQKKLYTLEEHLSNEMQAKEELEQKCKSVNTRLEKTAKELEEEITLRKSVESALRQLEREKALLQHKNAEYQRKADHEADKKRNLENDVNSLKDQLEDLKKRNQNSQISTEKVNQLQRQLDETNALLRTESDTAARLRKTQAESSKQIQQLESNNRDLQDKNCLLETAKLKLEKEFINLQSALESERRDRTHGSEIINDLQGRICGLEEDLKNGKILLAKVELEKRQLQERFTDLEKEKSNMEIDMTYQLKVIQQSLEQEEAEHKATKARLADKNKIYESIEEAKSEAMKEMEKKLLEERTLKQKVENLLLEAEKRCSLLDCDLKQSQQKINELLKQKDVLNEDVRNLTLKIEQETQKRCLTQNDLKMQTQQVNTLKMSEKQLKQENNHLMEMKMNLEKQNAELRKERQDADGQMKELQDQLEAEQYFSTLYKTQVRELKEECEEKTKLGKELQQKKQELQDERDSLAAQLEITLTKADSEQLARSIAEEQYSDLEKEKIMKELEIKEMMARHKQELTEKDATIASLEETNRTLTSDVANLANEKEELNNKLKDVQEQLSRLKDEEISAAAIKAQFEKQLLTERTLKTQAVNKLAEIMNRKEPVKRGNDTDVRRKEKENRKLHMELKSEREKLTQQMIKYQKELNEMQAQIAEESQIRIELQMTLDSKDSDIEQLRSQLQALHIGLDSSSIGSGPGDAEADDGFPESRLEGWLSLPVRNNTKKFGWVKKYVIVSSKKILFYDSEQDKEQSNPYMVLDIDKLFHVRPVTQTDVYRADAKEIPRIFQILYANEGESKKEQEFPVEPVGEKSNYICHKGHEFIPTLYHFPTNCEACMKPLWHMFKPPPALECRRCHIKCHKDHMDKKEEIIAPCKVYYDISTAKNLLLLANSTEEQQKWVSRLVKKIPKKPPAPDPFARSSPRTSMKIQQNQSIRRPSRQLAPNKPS

SMILES	IC50 (PC-3)	IC50 (HCT-116)	IC50 [1]	MIC (Escherichia coli)	MIC (Staphylococcus aureus)	MIC (Candida albicans)
COC(=O)C[C@H]1O[C@H](C)c2c(oc(=O)c3ccc([C@H]4C[C@@H](N(C)C)[C@H](O)[C@@H](C)O4)c(O)c3c2=O)[C@H]1O	> 40 µM	> 40 µM	> 20 µM	10 µg/mL (≈ 19.8 µM)	15 µg/mL (≈ 29.7 µM)	10 µg/mL (≈ 19.8 µM)
COC(=O)C[C@@H]1C[C@@]2(O)C(=O)c3ccc([C@H]4C[C@@H](N(C)C)[C@H](O)[C@@H](C)O4)c(O)c3C(=O)[C@]2(O)[C@@H](C)O1	16 µM	4.4 µM	> 20 µM	5 µg/mL (≈ 9.85 µM)	6 µg/mL (≈ 11.8 µM)	9 µg/mL (≈ 17.7 µM)
C[C@H]1O[C@@H]2CC(=O)O[C@@H]2c2oc(=O)c3ccc([C@H]4C[C@@H](N(C)C)[C@H](O)[C@@H](C)O4)c(O)c3c(=O)c21	> 40 µM	> 40 µM	> 20 µM	8 µg/mL (≈ 16.9 µM)	12 µg/mL (≈ 25.3 µM)	7 µg/mL (≈ 14.8 µM)
COC(=O)C[C@H]1OC(C)=C2C(=O)c3c(ccc([C@H]4C[C@@H](N(C)C)[C@H](O)[C@@H](C)O4)c3O)C(=O)C2=C1O	19 µM	2.9 µM	9 µM	4 µg/mL (≈ 8.21 µM)	3 µg/mL (≈ 6.15 µM)	6 µg/mL (≈ 12.3 µM)
CCC(C)CCCCC(=O)N[C@@H](CCN)C(=O)N[C@H](C(=O)N[C@@H](CCN)C(=O)N[C@H]1CCNC(=O)[C@H]([C@@H](C)O)NC(=O)[C@H](CCN)NC(=O)[C@H](CCN)NC(=O)[C@H](CC(C)C)NC(=O)[C@@H](Cc2ccccc2)NC(=O)[C@H](CCN)NC1=O)[C@@H](C)O (some centres not stated) ({Octanoyl(6-Me)}-[Dab]T[Dab][Dab][Dab][dF]L[Dab][Dab]T; lactam 4-C)	–	–	–	2 µg/mL (≈ 1.66 µM)	–	–
C[C@@H]1[C@H](O)[C@@H](C)/C=C/C=C/C=C/C=C/C=C/C=C/C=C/[C@H](O[C@@H]2O[C@H](C)[C@@H](O)[C@H](N)[C@@H]2O)C[C@@H]2O[C@](O)(C[C@@H](O)C[C@@H](O)[C@H](O)CC[C@@H](O)C[C@@H](O)CC(=O)O[C@H]1C)C[C@H](O)[C@H]2C(=O)O [AMPHOTERICIN B]	–	–	–	–	–	2 µg/mL (≈ 2.16 µM)
C[C@H]1O[C@@H]2CC(=O)O[C@@H]2C2=C1C(=O)c1c(ccc([C@H]3C[C@@H](N(C)C)[C@H](O)[C@@H](C)O3)c1O)C2=O [LACTOQUINOMYCIN]	0.015 µM	0.043 µM	0.011 µM	2 µg/mL (≈ 4.37 µM)	0.25 µg/mL (≈ 0.546 µM)	5 µg/mL (≈ 10.9 µM)
